Measurements: ChEMBL document CHEMBL5705890, “Antitumor activity of an allosteric inhibitor of centromere-associated protein-E” (Proc Natl Acad Sci U S A, 2010)

Columns and labels:
Assay type in all cases: functional
HCT-116 = test: Antitumor activity against human HCT-116 cells in xenograft model assessed as tumor growth delay at 125 mg/kg relative to control
SW1783 = test: Anticancer activity against human SW1783 cells assessed as cell doubling measured for 72 hrs by DAPI staining based analysis
ES-2 = test: Anticancer activity against human ES2 cells assessed as cell growth inhibition measured after 72 hrs by DAPI staining based analysis
Summary of the method: (§1)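 Cells seeded, DAPI-stained DNA content of fixed cells read by imaging 24 h after seeding (T0), and again after a further 72 h exposure to a range of drug concentrations (T72). T72 values were normalized to T0. Curve fits gave the concentration producing 50% growth inhibition relative to T0 and Ymax (GI50).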

A2780 = test: Anticancer activity against human A2780 cells assessed as cell doubling measured for 72 hrs by DAPI staining based analysis
TK-10 = test: Anticancer activity against human TK-10 cells assessed as cell growth inhibition measured after 72 hrs by DAPI staining based analysis
U2OS [1] = test: Anticancer activity against human U2OS cells assessed as cell doubling measured for 72 hrs by DAPI staining based analysis
NCI-H358 = test: Anticancer activity against human NCI-H358 cells assessed as cell doubling measured for 72 hrs by DAPI staining based analysis
[2] = Anticancer activity against human NL-SCLC3 cells assessed as cell growth inhibition measured after 72 hrs by DAPI staining based analysis
BC-3 = test: Anticancer activity against human BC-3 cells assessed as cell doubling measured for 72 hrs by DAPI staining based analysis
HCC1954 = test: Anticancer activity against human HCC1954 cells assessed as cell growth inhibition measured after 72 hrs by DAPI staining based analysis; summary of the method: as §1
U2OS [3] = test: Anticancer activity against human U2OS cells assessed as cell growth inhibition measured after 72 hrs by DAPI staining based analysis
A-431 = test: Anticancer activity against human A-431 cells assessed as cell growth inhibition measured after 72 hrs by DAPI staining based analysis
Summary of the method: (§2)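 Cells were seeded and, after 24 h, DNA content was read as T0. Cells were then exposed to varying drug concentrations for a further 72 h (T72). Fixed cells were DAPI-stained and DNA content measured by automated imaging. T72 values were normalized to T0. GI50 is the concentration giving 50% growth inhibition between T0 and Ymax, obtained by curve fitting.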

CESS = test: Anticancer activity against human CESS cells assessed as cell doubling measured for 72 hrs by DAPI staining based analysis
SW1990 = test: Anticancer activity against human SW1990 cells assessed as cell doubling measured for 72 hrs by DAPI staining based analysis
HOP-62 = test: Anticancer activity against human HOP-62 cells assessed as cell growth inhibition measured after 72 hrs by DAPI staining based analysis
SNU-16 = test: Anticancer activity against human SNU-16 cells assessed as cell doubling measured for 72 hrs by DAPI staining based analysis
NCI-H2122 = test: Anticancer activity against human NCI-H2122 cells assessed as cell growth inhibition measured after 72 hrs by DAPI staining based analysis
[4] = Anticancer activity against human MJ cells assessed as cell growth inhibition measured after 72 hrs by DAPI staining based analysis
A204 = test: Anticancer activity against human A204 cells assessed as cell growth inhibition measured after 72 hrs by DAPI staining based analysis; summary of the method: as §2
NCI-H157 = test: Anticancer activity against human NCI-H157 cells assessed as cell growth inhibition measured after 72 hrs by DAPI staining based analysis
NCI-H1299 = test: Antitumor activity against human NCI-H1299 cells in xenograft model assessed as difference between median time to endpoint time of treated versus control group at 62.5 mg/kg
SK-N-AS = test: Anticancer activity against human SK-N-AS cells assessed as cell doubling measured for 72 hrs by DAPI staining based analysis
NCI-H209 = test: Anticancer activity against human NCI-H209 cells assessed as cell doubling measured for 72 hrs by DAPI staining based analysis
T47D = test: Anticancer activity against human T47D cells assessed as cell doubling measured for 72 hrs by DAPI staining based analysis
Caov-3 cell line = test: Anticancer activity against human Caov-3 cells assessed as cell doubling measured for 72 hrs by DAPI staining based analysis
SF-268 = test: Anticancer activity against human SF-268 cells assessed as cell doubling measured for 72 hrs by DAPI staining based analysis
NCI-H23 = test: Anticancer activity against human NCI-H23 cells assessed as cell growth inhibition measured after 72 hrs by DAPI staining based analysis
SK-N-FI = test: Anticancer activity against human SK-N-FI cells assessed as cell growth inhibition measured after 72 hrs by DAPI staining based analysis
DB = test: Anticancer activity against human DB cells assessed as cell growth inhibition measured after 72 hrs by DAPI staining based analysis; summary of the method: as §1
G-401 = test: Anticancer activity against human G-401 cells assessed as cell doubling measured for 72 hrs by DAPI staining based analysis
HCC70 = test: Anticancer activity against human HCC70 cells assessed as cell growth inhibition measured after 72 hrs by DAPI staining based analysis
SNU-475 = test: Anticancer activity against human SNU-475 cells assessed as cell doubling measured for 72 hrs by DAPI staining based analysis
NCI-H661 = test: Anticancer activity against human NCI-H661 cells assessed as cell growth inhibition measured after 72 hrs by DAPI staining based analysis
SCC-4 = test: Anticancer activity against human SCC-4 cells assessed as cell doubling measured for 72 hrs by DAPI staining based analysis
NCI-H2052 = test: Anticancer activity against human NCI-H2052 cells assessed as cell doubling measured for 72 hrs by DAPI staining based analysis
CAKI-2 = test: Anticancer activity against human CAKI-2 cells assessed as cell doubling measured for 72 hrs by DAPI staining based analysis
MCF7 = test: Antitumor activity against human MCF7 cells in xenograft model assessed as difference between median time to endpoint time of treated versus control group at 62.5 mg/kg
A549 = test: Anticancer activity against human A549 cells assessed as cell doubling measured for 72 hrs by DAPI staining based analysis
H4 = test: Anticancer activity against human H4 cells assessed as cell doubling measured for 72 hrs by DAPI staining based analysis
SAOS-2 = test: Anticancer activity against human SAOS-2 cells assessed as cell doubling measured for 72 hrs by DAPI staining based analysis
[5] = Anticancer activity against human TE 381.T cells assessed as cell doubling measured for 72 hrs by DAPI staining based analysis
FaDu = test: Anticancer activity against human FaDu cells assessed as cell doubling measured for 72 hrs by DAPI staining based analysis
NCI-H747 = test: Anticancer activity against human NCI-H747 cells assessed as cell doubling measured for 72 hrs by DAPI staining based analysis

CC(C)Oc1ccc(C(=O)N[C@H](CNC(=O)CN(C)C)Cc2ccc(-c3cn4cccc([C@H](C)O)c4n3)cc2)cc1Cl [GSK-923295A]
Activity (HCT-116): 37%
Activity (SW1783): 1.47
GI50 (ES-2): 30 nM
Activity (A2780): 1.62
GI50 (TK-10): 49 nM
Activity (U2OS [1]): 3.08
Activity (NCI-H358): 2.07
GI50 [2]: 31 nM
Activity (BC-3): 2.65
GI50 (HCC1954): 18 nM
GI50 (U2OS [3]): 45 nM
GI50 (A-431): 21 nM
Activity (CESS): 1.39
Activity (SW1990): 1.88
GI50 (HOP-62): 20 nM
Activity (SNU-16): 2.92
GI50 (NCI-H2122): 29 nM
GI50 [4]: 50 nM
GI50 (A204): 18 nM
GI50 (NCI-H157): 37 nM
Time (NCI-H1299): 3.3 days
Activity (SK-N-AS): 2.37
Activity (NCI-H209): 1.12
Activity (T47D): 1.44
Activity (Caov-3 cell line): 2.17
Activity (SF-268): 2.13
GI50 (NCI-H23): 27 nM
GI50 (SK-N-FI): 120 nM
GI50 (DB): 21 nM
Activity (G-401): 4.28
GI50 (HCC70): 24 nM
Activity (SNU-475): 1.8
GI50 (NCI-H661): 22 nM
Activity (SCC-4): 2.44
Activity (NCI-H2052): 2.09
Activity (CAKI-2): 1.63
Time (MCF7): 5.4 days
Activity (A549): 3.53
Activity (H4): 2.64
Activity (SAOS-2): 1.5
Activity [5]: 1.92
Activity (FaDu): 2.61
Activity (NCI-H747): 2.19
